Reference: ChEMBL document CHEMBL1155775, “Pharmacokinetics of the antiviral agent beta-D-2'-deoxy-2'-fluoro-2'-C-methylcytidine in rhesus monkeys” (Antimicrob Agents Chemother, 2007)
Values belong to the molecule of their own block, whether it stands above or below them.

Tests used:
[1] = Clearance in rhesus monkey at 33.3 mg/kg, iv administered as single dose; settings: in vivo
[2] = Terminal half life in rhesus monkey at 33.3 mg/kg, iv administered as single dose; format: ADME, organism-based, Macaca mulatta; set-up: dose 33.3 mg/kg, route intravenous; settings: in vivo, read-out: beta t1/2 (converted)
How it was run: (§1)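 Three rhesus monkeys; single 33.3 mg/kg oral dose by gastric intubation in water, then after ≥4-week washout i.v. bolus via femoral vein in sterile normal saline; anesthetized (ketamine plus Telazol i.m.) for 4 h. Femoral venous blood at 0–24 h; serum by HPLC-UV 270 nm, 3TC internal standard. Noncompartmental analysis per animal and pooled; AUC by trapezoid extrapolated to infinity; F = AUCoral/AUCi.v.; MAT = MRToral − MRTi.v.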

[3] = Metabolic stability in human whole blood at 1000 dpm/pmol after 4 hrs at 37 degC; format: ADME, tissue-based; settings: read-out: Stability
How it was run: (§2)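 3H-labeled nucleoside (10 μM, 1,000 dpm/pmol) incubated in human or monkey whole blood at 37°C for 0–48 h. Aliquots centrifuged, supernatant extracted with acetonitrile, dried, redissolved in water and run on ion-pairing reverse-phase C18 HPLC (ammonium acetate/tetrabutylammonium phosphate pH 7.0, methanol) to measure parent and deaminated product. Each time point in replicate.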

[4] = Cmax in rhesus monkey at 33.3 mg/kg, iv administered as single dose; format: ADME, organism-based, Macaca mulatta; set-up: dose 33.3 mg/kg, route intravenous; settings: in vivo
How it was run: (§3)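 Three rhesus monkeys, anesthetised with ketamine plus tiletamine/zolazepam, received a single 33.3 mg/kg bolus in sterile normal saline via the femoral vein. Serum was acetonitrile-extracted with 3TC as internal standard and assayed by reverse-phase HPLC-UV at 270 nm. Peak concentration and its time were taken as observed; noncompartmental analysis.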

[5] = Metabolic stability in rhesus monkey whole blood at 1000 dpm/pmol after 4 hrs at 37 degC; format: ADME, tissue-based, Macaca mulatta; settings: read-out: Stability
How it was run: as §2

[6] = Metabolic stability in rhesus monkey whole blood at 1000 dpm/pmol after 0.25 hrs at 37 degC; format: ADME, tissue-based, Macaca mulatta; settings: read-out: Stability
How it was run: as §2

[7] = Metabolic stability in rhesus monkey whole blood at 1000 dpm/pmol after 8 hrs at 37 degC; format: ADME, tissue-based, Macaca mulatta; settings: read-out: Stability
How it was run: as §2

[8] = Oral bioavailability in rhesus monkey at 33.3 mg/kg, po administered as single dose; format: ADME, organism-based, Macaca mulatta; settings: in vivo
How it was run: as §1

[9] = Metabolic stability in human whole blood at 1000 dpm/pmol after 1 hr at 37 degC; format: ADME, tissue-based; settings: read-out: Stability
How it was run: as §2

[10] = Metabolic stability in human whole blood at 1000 dpm/pmol after 0.5 hrs at 37 degC; format: ADME, tissue-based; settings: read-out: Stability
How it was run: as §2

[11] = Drug level in rhesus monkey cerebrospinal fluid at 33.3 mg/kg, iv administered as single dose after 1 hr; format: ADME, organism-based, Macaca mulatta; set-up: dose 33.3 mg/kg, route intravenous; settings: read-out: Drug uptake
How it was run: (§4)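 Same three anesthetized rhesus monkeys given single 33.3 mg/kg oral (water, gastric intubation) or i.v. (saline, femoral vein) dose. CSF taken 1 h post-dose by cisternal or lumbar tap; 3TC internal standard added, analyzed by reverse-phase HPLC with UV detection at 270 nm against standards in water (0.1–25 μg/ml).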

[12] = Metabolic stability in human whole blood at 1000 dpm/pmol after 2 hrs at 37 degC; format: ADME, tissue-based; settings: read-out: Stability
How it was run: as §2

[13] = Mean residence time in rhesus monkey at 33.3 mg/kg, po administered as single dose; format: ADME, organism-based, Macaca mulatta; set-up: dose 33.3 mg/kg, route oral; settings: in vivo
How it was run: as §1

[14] = Metabolic stability in rhesus monkey whole blood at 1000 dpm/pmol after 48 hrs at 37 degC; format: ADME, tissue-based, Macaca mulatta; settings: read-out: Stability
How it was run: as §2

[15] = Drug level in rhesus monkey cerebrospinal fluid at 33.3 mg/kg, po administered as single dose after 1 hr; format: ADME, organism-based, Macaca mulatta; set-up: dose 33.3 mg/kg, route oral; settings: read-out: Drug uptake
How it was run: as §4

[16] = Terminal half life in rhesus monkey at 33.3 mg/kg, po administered as single dose; format: ADME, organism-based, Macaca mulatta; set-up: dose 33.3 mg/kg, route oral; settings: in vivo, read-out: beta t1/2 (converted)
How it was run: as §1

[17] = Metabolic stability in rhesus monkey whole blood at 1000 dpm/pmol after 0.5 hrs at 37 degC; format: ADME, tissue-based, Macaca mulatta; settings: read-out: Stability
How it was run: as §2

[18] = Apparent volume of distribution with respect to bioavailability in rhesus monkey at 33.3 mg/kg, po administered as single dose; format: ADME, organism-based, Macaca mulatta; settings: in vivo, read-out: Vc/F
How it was run: as §1

[19] = Drug level in rhesus monkey cerebrospinal fluid assessed as 2'-deoxy-2'-fluoro-2'-C-methyluridine level at 33.3 mg/kg, iv administered as single dose after 1 hr; format: ADME, organism-based, Macaca mulatta; set-up: dose 33.3 mg/kg, route intravenous; settings: in vivo, read-out: Drug uptake
How it was run: as §4

[20] = tested on: HepG2; assay: Cytotoxicity against human HepG2 cells; format: cell-based
[21] = Volume of distribution at steady state in rhesus monkey at 33.3 mg/kg, iv administered as single dose; format: ADME, organism-based, Macaca mulatta; set-up: dose 33.3 mg/kg, route intravenous; settings: in vivo, read-out: Vdss
How it was run: as §1

[22] = Metabolic stability in rhesus monkey whole blood at 1000 dpm/pmol after 2 hrs at 37 degC; format: ADME, tissue-based, Macaca mulatta; settings: read-out: Stability
How it was run: as §2

[23] = tested on: Rhesus monkey; assay: Apparent volume of distribution with respect to bioavailability in rhesus monkey at 33.3 mg/kg, iv administered as single dose; format: ADME, organism-based, Macaca mulatta; settings: in vivo
How it was run: as §1

[24] = Metabolic stability in rhesus monkey whole blood at 1000 dpm/pmol after 10 hrs at 37 degC; format: ADME, tissue-based, Macaca mulatta; settings: read-out: Stability
How it was run: as §2

[25] = Metabolic stability in rhesus monkey whole blood at 1000 dpm/pmol after 1 hr at 37 degC; format: ADME, tissue-based, Macaca mulatta; settings: read-out: Stability
How it was run: as §2

[26] = Stability in rhesus monkey urine at 33.3 mg/kg assessed as unchanged drug dose administered as single dose during 8 hrs; format: ADME, organism-based, Macaca mulatta; set-up: dose 33.3 mg/kg; settings: read-out: Stability
How it was run: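 Catheterized rhesus monkeys given single 33.3 mg/kg oral or i.v. dose; urine collected in intervals over 0–8 h, kept on ice then frozen at −70°C; diluted 20-fold (oral) or 50-fold (i.v.), 3TC internal standard added, parent and deaminated uridine metabolite quantified by HPLC-UV 270 nm; percent of dose recovered.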

[27] = Metabolic stability in human whole blood at 1000 dpm/pmol after 10 hrs at 37 degC; format: ADME, tissue-based; settings: read-out: Stability
How it was run: as §2

[28] = Metabolic stability in human whole blood at 1000 dpm/pmol after 48 hrs at 37 degC; format: ADME, tissue-based; settings: read-out: Stability
How it was run: as §2

[29] = Metabolic stability in rhesus monkey whole blood at 1000 dpm/pmol after 24 hrs at 37 degC; format: ADME, tissue-based, Macaca mulatta; settings: read-out: Stability
How it was run: as §2

[30] = Apparent oral clearance in rhesus monkey at 33.3 mg/kg, po administered as single dose; format: ADME, organism-based, Macaca mulatta; set-up: dose 33.3 mg/kg, route oral; settings: in vivo
How it was run: as §1

[31] = Tmax in rhesus monkey at 33.3 mg/kg, iv administered as single dose; format: ADME, organism-based, Macaca mulatta; set-up: dose 33.3 mg/kg, route intravenous; settings: in vivo
How it was run: as §3

[32] = Metabolic stability in human whole blood at 1000 dpm/pmol after 0.25 hrs at 37 degC; format: ADME, tissue-based; settings: read-out: Stability
How it was run: as §2

[33] = AUC in rhesus monkey at 33.3 mg/kg, iv administered as single dose; format: ADME, organism-based, Macaca mulatta; set-up: dose 33.3 mg/kg, route intravenous; settings: plasma
How it was run: as §1

[34] = AUC in rhesus monkey at 33.3 mg/kg, po administered as single dose; format: ADME, organism-based, Macaca mulatta; set-up: dose 33.3 mg/kg, route oral; settings: plasma
How it was run: as §1

[35] = tested on: Rhesus monkey; assay: Mean absorption time in rhesus monkey at 33.3 mg/kg, po administered as single dose; format: ADME, organism-based, Macaca mulatta; set-up: dose 33.3 mg/kg, route oral; settings: in vivo
How it was run: as §1

[36] = Clearance in rhesus monkey at 33.3 mg/kg, po administered as single dose; format: ADME, organism-based, Macaca mulatta; set-up: dose 33.3 mg/kg, route oral; settings: in vivo
How it was run: as §1

[37] = Mean residence time in rhesus monkey at 33.3 mg/kg, iv administered as single dose; format: ADME, organism-based, Macaca mulatta; set-up: dose 33.3 mg/kg, route intravenous; settings: in vivo
How it was run: as §1

[38] = Metabolic stability in human whole blood at 1000 dpm/pmol after 8 hrs at 37 degC; format: ADME, tissue-based; settings: read-out: Stability
How it was run: as §2

[39] = Metabolic stability in human whole blood at 1000 dpm/pmol after 24 hrs at 37 degC; format: ADME, tissue-based; settings: read-out: Stability
How it was run: as §2

[40] = tested on: Hepatitis C virus; assay: Antiviral activity against HCV in human Huh7 cells by replicon based assay; format: functional, Hepacivirus hominis; settings: Huh-7
[41] = Metabolic stability in rhesus monkey whole blood assessed as 2'-deoxy-2'-fluoro-2'-C-methyluridine level at 1000 dpm/pmol after 24 hrs at 37 degC; format: ADME, tissue-based, Macaca mulatta
How it was run: as §2

[42] = Metabolic stability in human whole blood assessed as 2'-deoxy-2'-fluoro-2'-C-methyluridine level at 1000 dpm/pmol after 24 hrs at 37 degC; format: ADME, tissue-based
How it was run: as §2

Structure (SMILES): C[C@@]1(F)[C@H](O)[C@@H](CO)O[C@H]1n1ccc(N)nc1=O
clearance [1]: 10 mL/min/kg
half-life [2]: 4.54 h
remaining at 4 h [3]: 100%
Cmax [4]: 154000 nM
remaining at 4 h [5]: 100%
remaining at 0.25 h [6]: 100%
remaining at 8 h [7]: 100%
bioavailability [8]: 24%
remaining at 1 h [9]: 100%
remaining at 0.5 h [10]: 100%
concentration at 1 h [11]: 3670 nM
remaining at 2 h [12]: 100%
MRT [13]: 7.11 h
remaining at 48 h [14]: 80%
concentration at 1 h [15]: 280 nM
half-life [16]: 5.64 h
remaining at 0.5 h [17]: 100%
Vd/F [18]: 21.9 L/kg
concentration [19]: 1380 nM
Activity [20]: > 100 µM
Vd [21]: 1.51 L/kg
remaining at 2 h [22]: 100%
Vc/F [23]: 4.8 L/kg
remaining at 10 h [24]: 97.2%
remaining at 1 h [25]: 100%
dose excreted at 8 h [26]: 6%
remaining at 10 h [27]: 99.1%
remaining at 48 h [28]: 83.7%
remaining at 24 h [29]: 93.1%
CL/F [30]: 48 mL/min/kg
Tmax [31]: 0.25 h
remaining at 0.25 h [32]: 100%
AUC [33]: 235 µM·h
AUC [34]: 44.1 µM·h
MAT [35]: 4.61 h
CL/F [36]: 48 mL/min/kg
MRT [37]: 2.5 h
remaining at 8 h [38]: 100%
remaining at 24 h [39]: 95.1%
EC90 [40]: 5.4 µM

Stability [41]: 6.9%
Stability [42]: 4.9%
Structure (SMILES): C[C@@]1(F)[C@H](O)[C@@H](CO)O[C@H]1n1ccc(=O)[nH]c1=O
